The source made the active and inactive calls.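 Rule for the calls, unless noted: active = Her2 level under about 52% in both replicate screens, with viability over 70% of control (limit read from the data); inconclusive = Her2 under the limit in one screen only, or viability under 70%; inactive = Her2 level above the set limit.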
Assays:
[1] = reducers of endogenous Her2 protein level, primary screen, SKBR3 breast tumor cells, AlphaScreen, ATP viability (AID 461); details: 18-24 h, measured here: SKBR3 viability, ATP luminescence, at 10 µM;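 for Her2 level: lower value means less Her2 protein in the cells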;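 for viability: percent of carrier control wells set as 100% viability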
[2] = biological target: Receptor tyrosine-protein kinase erbB-2 (Homo sapiens) (UniProt P04626); test: as above; details: 18-24 h, at 10 µM, stronger effect = lower value
[3] = SK-BR-3 cell growth inhibitors, pilot screen, 24 h, human (AID 572;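 active = viability at or below 10% of carrier control in both of two separate runs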;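 note: compound exposure lasted between 18 and 24 h rather than exactly 24 h; 100% = carrier-treated control wells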); details: SK-BR-3 viability, CellTiter-Glo luminescence, at 10 µM, stronger effect = lower value
[4] = HUVEC growth inhibition – cell-based, human, primary screen (AID 575;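 active = viability at or below 30% in both replicate assays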;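 note: 100% = median of untreated cell wells with 0.1% DMSO on each plate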); details: HUVEC proliferation, CellTiter-Glo luminescence, 72 h; at 10 µM; stronger effect = lower value
How it was run: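 Timing: 72 h treatment at 37 °C; material: HUVEC primary cells; technique: CellTiter-Glo luminescence measuring cellular ATP; controls: vehicle and MePR control wells; measure: percent of median DMSO-control luminescence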

[5] = growth inhibitors of H69AR lung tumor, primary screen, human, duplicate replicates (AID 580;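 active = viability at or under a set limit in both replicates, limit being median viability minus 3 SD, cut at about 48% in these data, passing the limit was not always enough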;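 note: 100% = mean luminescence of untreated wells and 0% = no signal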); details: H69AR lung tumor cells viability, ATP luminescence, 72 h; at 10 µM; stronger effect = lower value
[6] = reversal of MRP1-mediated doxorubicin resistance, pilot screen, H69AR cells, doxorubicin co-treatment (AID 601;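 active = viability loss from added drug above about 55%, and viability with drug at most 40%, in both replicates, limit read from the data, passing the limit was not always enough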); details: CellTiter-Glo, 72 h, at 10 µM; for differential viability (reversal): stronger effect = higher value
[7] = 384-well plate pilot, post-Golgi transport modulator project, inhibition of yeast transport mutant growth (AID 636; in the data active = inhibition above about 31%); details: absorbance 615 nm, about 18 h, stronger effect = higher value
[8] = growth suppression of yeast trafficking mutant, preliminary HTS, modulators of trafficking downstream of Golgi apparatus project, 1536-format plate, OD 615 nm (AID 637; in the data active = inhibition above about 30%); details: yeast transport mutant growth, absorbance 615 nm, 18 h; stronger effect = higher value
[9] = H69AR cells + 2 uM doxorubicin, measured here: viability with 2 uM doxorubicin, stronger effect = lower value
[10] = H69AR cells, compound alone cytotoxicity

Receptor tyrosine-protein kinase erbB-2 (Homo sapiens), sequence (P04626 whole entry, looked up): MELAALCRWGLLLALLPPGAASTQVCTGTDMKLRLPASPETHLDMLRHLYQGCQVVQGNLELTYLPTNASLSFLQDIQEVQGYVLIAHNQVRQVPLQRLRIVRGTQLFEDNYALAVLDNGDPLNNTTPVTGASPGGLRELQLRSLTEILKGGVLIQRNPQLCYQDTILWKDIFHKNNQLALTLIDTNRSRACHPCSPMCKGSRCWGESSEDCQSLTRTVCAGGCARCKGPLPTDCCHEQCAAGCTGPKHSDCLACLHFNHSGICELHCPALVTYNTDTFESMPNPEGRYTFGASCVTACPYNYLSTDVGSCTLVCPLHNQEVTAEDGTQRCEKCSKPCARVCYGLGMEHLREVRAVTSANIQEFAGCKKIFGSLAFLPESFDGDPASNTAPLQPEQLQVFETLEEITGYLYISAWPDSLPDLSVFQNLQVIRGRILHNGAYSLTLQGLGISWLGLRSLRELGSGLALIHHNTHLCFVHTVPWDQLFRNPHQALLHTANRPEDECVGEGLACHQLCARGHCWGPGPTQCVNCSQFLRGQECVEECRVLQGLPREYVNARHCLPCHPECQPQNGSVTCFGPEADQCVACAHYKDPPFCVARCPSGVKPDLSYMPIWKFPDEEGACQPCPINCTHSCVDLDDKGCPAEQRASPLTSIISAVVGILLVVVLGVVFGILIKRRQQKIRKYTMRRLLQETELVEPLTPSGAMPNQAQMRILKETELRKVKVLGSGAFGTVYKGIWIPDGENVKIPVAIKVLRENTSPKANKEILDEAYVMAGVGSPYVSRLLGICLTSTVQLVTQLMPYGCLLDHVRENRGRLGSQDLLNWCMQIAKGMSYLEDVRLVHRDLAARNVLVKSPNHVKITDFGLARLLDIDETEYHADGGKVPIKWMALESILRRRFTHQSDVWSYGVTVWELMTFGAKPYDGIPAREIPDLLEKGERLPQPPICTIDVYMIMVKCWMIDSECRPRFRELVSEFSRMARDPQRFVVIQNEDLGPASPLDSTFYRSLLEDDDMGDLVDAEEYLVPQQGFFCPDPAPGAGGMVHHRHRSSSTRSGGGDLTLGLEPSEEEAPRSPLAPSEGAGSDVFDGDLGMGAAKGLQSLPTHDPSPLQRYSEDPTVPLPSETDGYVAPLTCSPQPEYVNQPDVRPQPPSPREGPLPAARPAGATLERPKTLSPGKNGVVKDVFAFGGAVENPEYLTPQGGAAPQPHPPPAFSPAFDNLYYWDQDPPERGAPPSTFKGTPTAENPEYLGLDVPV

SMILES | viability [1] [%] | Her2 level [2] | viability [3] | viability [4] | viability [5] | differential viability (reversal) ([6]; H69AR cells + 2 uM doxorubicin) | viability [6, 9] [%] | viability [6, 10] [%] | inhibition [7] | inhibition [8]
CCCCOc1ccc(-c2nnn(C(C)(C)C(=O)OC)n2)cc1 | 96 | 107% (inactive) | 96% (inactive) | 86% (inactive) | 92.2% (inactive) | -7.05% (inactive) | 99.3 | 92.2 | -0.91% (inactive) | -4.29% (inactive)
Cc1cc(C)n(C(=O)CCCCCC(=O)n2nc(C)cc2C)n1 | 116 | 86.5% (inactive) | 116% (inactive) | 105% (inactive) | 105% (inactive) | 10.8% (inactive) | 94.5 | 105 | -9.32% (inactive) | -2.86% (inactive)
CCOc1ccc(C2C(C(=O)OC)=CN(CCOC)C=C2C(=O)OC)cc1 | 106 | 109% (inactive) | 106% (inactive) | 90% (inactive) | 97.3% (inactive) | -1.94% (inactive) | 99.2 | 97.3 | 0.64% (inactive) | -1.33% (inactive)
O=S(CC(O)COCc1ccc(Cl)cc1)c1ccccn1 (stereo not given) | 100 | 90.5% (inactive) | 100% (inactive) | 111% (inactive) | 93% (inactive) | 1.46% (inactive) | 91.5 | 93 | -1.95% (inactive) | -3.93% (inactive)
CCN(CC)C(=O)C1CCC(CNS(=O)(=O)c2cccc3cccnc23)CC1 (stereo not given) | 92 | 97% (inactive) | 92% (inactive) | 89.9% (inactive) | 99.2% (inactive) | 2.08% (inactive) | 97.1 | 99.2 | -1.87% (inactive) | -2.3% (inactive)
CCOc1ccc2oc(-c3ccccc3)c(C(=O)N3CCN(CCO)CC3)c2c1 | 97.5 | 83% (inactive) | 97.5% (inactive) | 74.3% (inactive) | 72.9% (inactive) | 3.36% (inactive) | 69.6 | 72.9 | -4.42% (inactive) | 0% (inactive)
Cn1c(=O)c2c(-c3ccncc3)c3c(nc2n(C)c1=O)-c1ccccc1C3=O | 94 | 104% (inactive) | 94% (inactive) | 98.4% (inactive) | 95% (inactive) | 2.95% (inactive) | 92 | 95 | -1.6% (inactive) | 9.37% (inactive)
Cc1ccnc(NS(=O)(=O)c2ccc(NC(=O)Cc3cccs3)cc2)n1 | 94.5 | 111% (inactive) | 94.5% (inactive) | 87.6% (inactive) | 100% (inactive) | 8.61% (inactive) | 91.9 | 100 | 2.84% (inactive) | -2.79% (inactive)
CCN(CC)c1ccc2c(C)c(-c3ccc(N)cc3)c(=O)oc2c1 | 96.5 | 84.5% (inactive) | 96.5% (inactive) | 60.4% (inactive) | 61.8% (inactive) | -9.77% (inactive) | 71.6 | 61.8 | -7.33% (inactive) | 12.3% (inactive)
Cn1cnnc1Sc1nc2c(c(=O)n(C)c(=O)n2C)n1C | 87 | 98.5% (inactive) | 87% (inactive) | 107% (inactive) | 102% (inactive) | 5.7% (inactive) | 96.5 | 102 | -0.79% (inactive) | -9.09% (inactive)
O=C(CN1C(=O)COCC1=O)N1CCOCC1 | 91 | 86.5% (inactive) | 91% (inactive) | 104% (inactive) | 96.9% (inactive) | -0.64% (inactive) | 97.5 | 96.9 | 0.26% (inactive) | 0% (inactive)
Cc1cc(C(=O)CSCCCn2c(=O)[nH]c3ccccc32)c(C)n1C | 105 | 98% (inactive) | 105% (inactive) | 110% (inactive) | 98.1% (inactive) | 9.45% (inactive) | 88.7 | 98.1 | 0.41% (inactive) | -5.08% (inactive)
C=CCSc1nc2c(c(=O)[nH]c(=O)n2C)n1CC | 78.5 | 74% (inactive) | 78.5% (inactive) | 85.7% (inactive) | 93.2% (inactive) | 7.82% (inactive) | 85.3 | 93.2 | -5.54% (inactive) | -3.11% (inactive)
CCN(CC)S(=O)(=O)c1ccc2oc(C(=O)O)c(C)c2c1 | 108 | 100% (inactive) | 108% (inactive) | 102% (inactive) | 103% (inactive) | 10.4% (inactive) | 92.2 | 103 | -0.4% (inactive) | 4.43% (inactive)
Cc1ccccc1N1CC(c2nc3ccccc3[nH]2)CC1=O (stereo not given) | 102 | 91.5% (inactive) | 102% (inactive) | 87.7% (inactive) | 96.1% (inactive) | -0.615% (inactive) | 96.7 | 96.1 | -0.92% (inactive) | -5.71% (inactive)
CCOc1ccc(OCC)c2sc(C)nc12 | 107 | 94% (inactive) | 107% (inactive) | 102% (inactive) | 99.5% (inactive) | 12.4% (inactive) | 87.1 | 99.5 | 0.79% (inactive) | 1.48% (inactive)

SMILES | viability [1] [%] | Her2 level [2] | viability [3] | viability [4] | viability [5] | differential viability (reversal) ([6]; H69AR cells + 2 uM doxorubicin) | viability [6, 9] [%] | viability [6, 10] [%] | inhibition [7] | inhibition [8]
CC(=O)c1cccc(NC(=O)NCc2ccccn2)c1 | 91 | 87% (inactive) | 91% (inactive) | 92% (inactive) | 97.6% (inactive) | 6.09% (inactive) | 91.5 | 97.6 | -4.47% (inactive) | -4.17% (inactive)
CC(C)CNC(=O)c1ccccc1NC(=O)CN(c1ccc2c(c1)OCCO2)S(C)(=O)=O | 92 | 121% (inactive) | 92% (inactive) | 96.8% (inactive) | 92.3% (inactive) | 1.55% (inactive) | 90.8 | 92.3 | -0.27% (inactive) | -8.23% (inactive)
CC(C)=CCC(C)(C)C1OCCN1C(=O)c1ccccc1 (stereo not given) | 84.5 | 99% (inactive) | 84.5% (inactive) | 82.4% (inactive) | 98% (inactive) | 8.65% (inactive) | 89.3 | 98 | -3.77% (inactive) | 2.3% (inactive)
Cc1ccc(C)c(N2CCN(Cc3nnnn3C3CCCCC3)CC2)c1 | 94 | 91% (inactive) | 94% (inactive) | 78.1% (inactive) | 71% (inactive) | -9.05% (inactive) | 80 | 71 | -3.25% (inactive) | 3.49% (inactive)
Cc1cccc2cc(CN(Cc3nnnn3C3CCCC3)C3CCCCC3)c(=O)[nH]c12 | 84.5 | 109% (inactive) | 84.5% (inactive) | 72.7% (inactive) | 79.4% (inactive) | 0.525% (inactive) | 78.9 | 79.4 | -1.71% (inactive) | -10.2% (inactive)
CC(C)(C)N=C1NC(=NC(C)(C)C)c2ccccc21 | 77 | 86% (inactive) | 77% (inactive) | 86% (inactive) | 69.3% (inactive) | -11.5% (inactive) | 80.8 | 69.3 | 0.92% (inactive) | -7.64% (inactive)
Cn1nnc2c(sc3nc(N4CCOCC4)c4c(c32)CCCC4)c1=O | 100 | 114% (inactive) | 100% (inactive) | 90.9% (inactive) | 81.6% (inactive) | -7.71% (inactive) | 89.3 | 81.6 | -0.53% (inactive) | -5.08% (inactive)
Cc1cc2c(cc(C(=O)OCC(=O)NCc3cccs3)n2C(C)C)o1 | 83 | 63.5% (inactive) | 83% (inactive) | 37.3% (inactive) | 21.7% (active) | -30.4% (inactive) | 52.1 | 21.7 | -6% (inactive) | 5.9% (inactive)
COc1ccc(-c2nc(SC)n(S(=O)(=O)c3ccccc3)n2)cc1 | 80 | 114% (inactive) | 80% (inactive) | 86.1% (inactive) | 98.1% (inactive) | 17.5% (inactive) | 80.6 | 98.1 | 1.73% (inactive) | -10.8% (inactive)
CC(=O)N1CCc2cc(S(=O)(=O)CCC(=O)N3CCN(C(=O)c4ccco4)CC3)ccc21 | 99 | 88.5% (inactive) | 99% (inactive) | 104% (inactive) | 98.2% (inactive) | 10.1% (inactive) | 88.1 | 98.2 | -5.47% (inactive) | 2.95% (inactive)
O=C(CSc1nnc(-c2cnccn2)n1Cc1ccco1)c1ccc(Cl)cc1 | 90 | 81% (inactive) | 90% (inactive) | 105% (inactive) | 80.7% (inactive) | -2.83% (inactive) | 83.5 | 80.7 | -0.78% (inactive) | 6.5% (inactive)
COc1cc(N=c2ssnc2Cl)cc(OC)c1 | 84.5 | 111% (inactive) | 84.5% (inactive) | 78% (inactive) | 3.23% (active) | -1.38% (inactive) | 4.61 | 3.23 | -5% (inactive) | 0.48% (inactive)
CCCCCC1CC(CC#CCN2CCOCC2)C(=O)O1 (stereo not given) | 86 | 102% (inactive) | 86% (inactive) | 83.4% (inactive) | 93.8% (inactive) | 1.16% (inactive) | 92.6 | 93.8 | -7.4% (inactive) | -7.78% (inactive)
CC1=C(C(=O)NCc2ccccn2)C2(CCC(C)CC2)OC1=O (stereo not given) | 94.5 | 99% (inactive) | 94.5% (inactive) | 103% (inactive) | 89.4% (inactive) | -0.25% (inactive) | 89.7 | 89.4 | -5.47% (inactive) | -1.97% (inactive)
CC(C)(C)n1nnnc1C(c1cccc(C#N)c1)N1CCC(Cc2ccccc2)CC1 (stereo not given) | 87.5 | 86% (inactive) | 87.5% (inactive) | 114% (inactive) | 86.1% (inactive) | -0.44% (inactive) | 86.6 | 86.1 | -0.79% (inactive) | 1.77% (inactive)

Reference: PubChem BioAssay
